Assay results as given in ChEMBL document CHEMBL4052637, “Discovery and Characterization of R/S-N-3-Cyanophenyl-N'-(6-tert-butoxycarbonylamino-3,4-dihydro-2,2-dimethyl-2H-1-benzopyran-4-yl)urea, a New Histone Deacetylase Class III Inhibitor Exerting Antiproliferative Activity against Cancer Cell Lines” (J Med Chem, 2017).
The source made the active and inactive calls. No cut-off for these calls is given here.

Key:
[1] = Antiproliferative activity against human U373 cells after 72 hrs by MTT assay; format: functional, cell-based, U-373MG ATCC; settings: U373 MG
Procedure, shortened: (§1)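 MTT assay: cells in RPMI 1640 with 10% heat-inactivated FCS at 37 °C and 5% CO2 were seeded 24 h before treatment. They were exposed 72 h to compound at 0.01–100 μM, with DMSO as solvent.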

T98G = test: Antiproliferative activity against human T98G cells after 72 hrs by MTT assay; format: functional, cell-based; procedure, shortened: as §1
Hs 683 [2] = test: Antiproliferative activity against human Hs683 cells after 72 hrs by MTT assay; format: functional, cell-based; settings: Hs 683, 72 h; procedure, shortened: as §1
[3] = Selectivity index, ratio of IC50 for mouse astrocytes to IC50 for human U373 cells
[4] = Selectivity index, ratio of IC50 for mouse astrocytes to IC50 for human T98G cells
[5] = Selectivity index, ratio of IC50 for mouse astrocytes to IC50 for human Hs683 cells
[6] = molecular target: T1, NAD-dependent protein deacetylase sirtuin-2 (Homo sapiens, UniProt Q8IXJ6); test: Inhibition of N-terminal His-tagged recombinant human SIRT-2 expressed in Escherichia coli using Fluor-de-Lys-SIRT1 as substrate after 15 mins by fluorescence assay
T1 sequence (Q8IXJ6 whole entry): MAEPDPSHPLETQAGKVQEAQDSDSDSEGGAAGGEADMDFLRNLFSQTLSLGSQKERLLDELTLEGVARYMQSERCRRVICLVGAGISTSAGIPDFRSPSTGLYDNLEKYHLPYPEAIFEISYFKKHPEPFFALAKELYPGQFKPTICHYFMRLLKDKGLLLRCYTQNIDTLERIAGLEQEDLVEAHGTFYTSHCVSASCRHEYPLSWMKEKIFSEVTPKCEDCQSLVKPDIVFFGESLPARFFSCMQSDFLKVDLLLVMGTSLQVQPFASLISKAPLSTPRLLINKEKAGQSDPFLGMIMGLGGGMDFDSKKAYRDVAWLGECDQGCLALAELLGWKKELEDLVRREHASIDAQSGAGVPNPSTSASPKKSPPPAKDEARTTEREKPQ

[7] = molecular target: T2, NAD-dependent protein deacetylase sirtuin-1 (Homo sapiens, UniProt Q96EB6); test: Inhibition of N-terminal His-tagged recombinant human SIRT-1 expressed in Escherichia coli using Fluor-de-Lys-SIRT1 as substrate after 15 mins by fluorescence assay
T2 sequence (Q96EB6 whole entry): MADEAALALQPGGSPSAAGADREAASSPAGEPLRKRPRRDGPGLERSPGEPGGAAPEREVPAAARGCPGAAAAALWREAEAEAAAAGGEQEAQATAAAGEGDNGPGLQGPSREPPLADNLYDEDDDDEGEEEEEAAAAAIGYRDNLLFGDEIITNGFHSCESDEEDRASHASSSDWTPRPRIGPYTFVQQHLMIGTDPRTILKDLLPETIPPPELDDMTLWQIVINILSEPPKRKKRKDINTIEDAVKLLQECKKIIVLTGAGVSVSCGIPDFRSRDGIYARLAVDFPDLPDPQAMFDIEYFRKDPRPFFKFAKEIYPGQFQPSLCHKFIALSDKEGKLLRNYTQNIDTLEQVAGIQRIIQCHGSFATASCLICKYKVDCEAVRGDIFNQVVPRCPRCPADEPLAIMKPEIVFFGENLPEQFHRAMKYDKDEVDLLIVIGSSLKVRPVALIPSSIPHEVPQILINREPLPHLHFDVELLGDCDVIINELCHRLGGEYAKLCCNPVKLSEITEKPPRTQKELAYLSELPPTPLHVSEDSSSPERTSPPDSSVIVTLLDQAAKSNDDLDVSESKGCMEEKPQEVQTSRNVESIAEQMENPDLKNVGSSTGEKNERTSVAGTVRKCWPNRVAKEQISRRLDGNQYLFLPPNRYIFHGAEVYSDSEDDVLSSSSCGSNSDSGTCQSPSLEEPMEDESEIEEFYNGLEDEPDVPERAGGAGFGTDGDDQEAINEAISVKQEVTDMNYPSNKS

U-373MG ATCC [8] = test: Cell cycle arrest in human U373 cells assessed as accumulation at sub-G1 phase at IC50 for MTT assay after 24 to 48 hrs by propidium iodide staining-based flow cytometry; format: functional
Procedure, shortened: (§2)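 Cells were exposed to compound at the IC50 for each line from the 72 h MTT assay, or to a reference HDAC inhibitor at 2 μM. Cell cycle distribution was analyzed after 24 and 48 h. Results are mean ± SD of three independent experiments, with p values against control cells.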

Hs 683 [9] = test: Cell cycle arrest in human Hs683 cells assessed as accumulation at sub-G1 phase at IC50 for MTT assay after 24 to 48 hrs by propidium iodide staining-based flow cytometry; format: functional; procedure, shortened: as §2
Hs 683 [10] = test: Cell cycle arrest in human Hs683 cells assessed as accumulation at G1 phase at IC50 after 24 to 48 hrs by propidium iodide staining-based flow cytometry; format: functional; procedure, shortened: as §2
[11] = molecular target: NAD-dependent protein deacetylase sirtuin-3, mitochondrial (Homo sapiens, UniProt Q9NTG7); test: Inhibition of N-terminal His-tagged recombinant human SIRT-3 expressed in Escherichia coli using Fluor-de-Lys-SIRT1 as substrate after 15 mins by fluorescence assay
NAD-dependent protein deacetylase sirtuin-3, mitochondrial, sequence (Q9NTG7 whole entry): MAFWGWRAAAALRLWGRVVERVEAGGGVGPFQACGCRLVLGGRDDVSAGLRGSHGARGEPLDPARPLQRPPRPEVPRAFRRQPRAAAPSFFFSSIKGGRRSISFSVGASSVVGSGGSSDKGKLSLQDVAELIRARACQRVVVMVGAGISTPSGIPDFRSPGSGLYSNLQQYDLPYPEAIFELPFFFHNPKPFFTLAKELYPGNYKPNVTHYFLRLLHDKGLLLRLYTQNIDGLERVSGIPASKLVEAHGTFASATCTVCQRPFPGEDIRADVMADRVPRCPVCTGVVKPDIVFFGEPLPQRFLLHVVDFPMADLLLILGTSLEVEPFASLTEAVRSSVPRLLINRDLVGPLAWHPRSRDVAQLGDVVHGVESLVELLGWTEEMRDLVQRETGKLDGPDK

Hs 683 [12] = test: Cell cycle arrest in human Hs683 cells assessed as accumulation at G2/M phase at IC50 after 24 to 48 hrs by propidium iodide staining-based flow cytometry; format: functional; procedure, shortened: as §2
U-373MG ATCC [13] = test: Cell cycle arrest in human U373 cells assessed as accumulation at G2/M phase at IC50 after 24 to 48 hrs by propidium iodide staining-based flow cytometry; format: functional; procedure, shortened: as §2

Row | SMILES | IC50 [1] [µM] | IC50 (T98G) [µM] | IC50 (Hs 683 [2]) [µM] | further results
1 | CC(C)(C)OC(=O)Nc1ccc2c(c1)C(NC(=O)Nc1cccc(N)c1)CC(C)(C)O2 (racemic) | 97 | > 100 | 91 | 
2 | CC(C)(C)OC(=O)Nc1ccc2c(c1)C(NC(=O)Nc1cccc(CN)c1)CC(C)(C)O2 (racemic) | > 100 | > 100 | 95 | 
3 | CC(C)(C)OC(=O)Nc1ccc2c(c1)C(NC(=O)Nc1cccc(C(F)(F)F)c1)CC(C)(C)O2 (racemic) | 9 | 21 | 9 | Ratio IC50 [3]: <2; Ratio IC50 [4]: <2; Ratio IC50 [5]: <2
4 | CC(C)(C)OC(=O)Nc1ccc2c(c1)C(NC(=O)Nc1cccc(Br)c1)CC(C)(C)O2 (racemic) | 22 | 26 | 18 | 
5 | CCOC(=O)Nc1ccc2c(c1)C(NC(=O)Nc1cccc(C#N)c1)CC(C)(C)O2 (centres undefined) |  |  |  | IC50 [6]: 51.1 µM; IC50 [7]: 109 µM
6 | CC1(C)CC(NC(=S)Nc2ccc([N+](=O)[O-])cc2)c2cc(Cl)ccc2O1 (centres undefined) |  |  |  | IC50 [6]: > 200 µM; IC50 [7]: > 200 µM
7 | CC(C)(C)OC(=O)Nc1ccc2c(c1)C(NC(=O)Nc1ccccc1C#N)CC(C)(C)O2 (racemic) | 45 | 67 | 54 | 
8 | CC(C)(C)OC(=O)Nc1ccc2c(c1)C(NC(=O)Nc1ccccc1[N+](=O)[O-])CC(C)(C)O2 (racemic) | 12 | 22 | 13 | Ratio IC50 [3]: >10; Ratio IC50 [4]: >10; Ratio IC50 [5]: >10
9 | CC1(C)CC(NC(=O)Nc2cccc(C#N)c2)c2cc(N)ccc2O1 (racemic) | > 100 | > 100 | > 100 | 
10 | NC(=O)C1CCCc2c1[nH]c1ccc(Cl)cc21 (centres undefined) | 157 |  | 116 | Activity (U-373MG ATCC [8]): inactive; Activity (Hs 683 [9]): inactive; Activity (Hs 683 [10]): Active
11 | COc1ccc(NC(=O)NC2CC(C)(C)Oc3ccc(NC(=O)OC(C)(C)C)cc32)cc1 (racemic) | 33 | 49 | 62 | 
12 | CC(C)(C)OC(=O)Nc1ccc2c(c1)C(NC(=O)Nc1ccccc1Cl)CC(C)(C)O2 (racemic) | 59 | 88 | 34 | 
13 | CC(C)(C)OC(=O)Nc1ccc2c(c1)C(NC(=O)Nc1ccc(Cl)cc1)CC(C)(C)O2 (centres undefined) | 22 | 26 | 26 | 
14 | CC(C)(C)OC(=O)Nc1ccc2c(c1)C(NC(=O)Nc1cccc(F)c1)CC(C)(C)O2 (racemic) | 20 | 26 | 19 | 
15 | CC(C)(C)OC(=O)Nc1ccc2c(c1)C(NC(=O)Nc1ccc([N+](=O)[O-])cc1)CC(C)(C)O2 (racemic) | 24 | 26 | 20 | 
16 | CC(C)(C)OC(=O)Nc1ccc2c(c1)C(NC(=O)Nc1cccc([N+](=O)[O-])c1)CC(C)(C)O2 (racemic) | 1 | 7 | 16 | Ratio IC50 [3]: <5; Ratio IC50 [4]: <5; IC50 [6]: 99.8 µM; Ratio IC50 [5]: <5; IC50 [7]: > 200 µM
17 | CC(C)(C)OC(=O)Nc1ccc2c(c1)C(NC(=O)Nc1ccc(C#N)cc1)CC(C)(C)O2 (centres undefined) | 10 | 26 | 18 | Ratio IC50 [3]: >10; Ratio IC50 [4]: >10; IC50 [6]: 110 µM; Ratio IC50 [5]: >10; IC50 [7]: 121 µM
18 | Cc1ccc(C(=O)Nc2ccc(S(=O)(=O)O)c3cc(S(=O)(=O)O)cc(S(=O)(=O)O)c23)cc1NC(=O)c1cccc(NC(=O)Nc2cccc(C(=O)Nc3cc(C(=O)Nc4ccc(S(=O)(=O)O)c5cc(S(=O)(=O)O)cc(S(=O)(=O)O)c45)ccc3C)c2)c1 [SURAMIN] |  |  |  | IC50 [11]: > 200 µM; IC50 [6]: 13 µM
19 | COC(=O)Nc1ccc2c(c1)C(NC(=O)Nc1cccc(C#N)c1)CC(C)(C)O2 (centres undefined) |  |  |  | IC50 [6]: 49.4 µM; IC50 [7]: 110 µM
20 | COc1cccc(NC(=O)NC2CC(C)(C)Oc3ccc(NC(=O)OC(C)(C)C)cc32)c1 (racemic) | 30 | > 100 | 37 | 
21 | N#C/C(=C\c1ccc(-c2cc(Cl)ccc2Cl)o1)C(=O)Nc1cccc2ncccc12 | 47.6 |  | 80.2 | Activity (U-373MG ATCC [8]): Active; Activity (Hs 683 [12]): Active; Activity (U-373MG ATCC [13]): Active; Activity (Hs 683 [9]): Active; IC50 [7]: 98.1 µM
22 | CC(NC(=O)c1ccccc1/N=C/c1c(O)ccc2ccccc12)c1ccccc1 (centres undefined) [SIRTINOL] | 39.3 |  | 33.9 | Activity (U-373MG ATCC [8]): inactive; Activity (Hs 683 [12]): Active; Activity (U-373MG ATCC [13]): Active; Activity (Hs 683 [9]): inactive; Activity (Hs 683 [10]): Active
23 | CC(C)OC(=O)Nc1ccc2c(c1)C(NC(=O)Nc1cccc(C#N)c1)CC(C)(C)O2 (centres undefined) |  |  |  | IC50 [6]: 22.7 µM; IC50 [7]: 54.8 µM
24 | CC1(C)CC(NC(=O)Nc2cccc(C#N)c2)c2cc(NC=O)ccc2O1 (racemic) | > 100 | > 100 | > 100 | 
25 | CC(C)(C)OC(=O)Nc1ccc2c(c1)C(NC(=O)Nc1cccc(Cl)c1)CC(C)(C)O2 (centres undefined) | 18 | 20 | 12 | Ratio IC50 [3]: >12; Ratio IC50 [4]: >12; IC50 [6]: 18.5 µM; Ratio IC50 [5]: >12; IC50 [7]: 32.1 µM
26 | COc1ccccc1NC(=O)NC1CC(C)(C)Oc2ccc(NC(=O)OC(C)(C)C)cc21 (racemic) | 30 | 39 | 59 | 
27 | CC1(C)CC(NC(=O)Nc2cccc(C#N)c2)c2ccccc2O1 (racemic) | 38 | 32 | 31 | 
28 | CC(C)(C)OC(=O)Nc1ccc2c(c1)C(NC(=O)Nc1ccccc1C(F)(F)F)CC(C)(C)O2 (racemic) | > 100 |  |  | 
29 | CC(C)(C)OC(=O)Nc1ccc2c(c1)C(NC(=O)Nc1ccc(C(F)(F)F)cc1)CC(C)(C)O2 (racemic) | 10 | 15 | 11 | Ratio IC50 [3]: >10; Ratio IC50 [4]: >10; Ratio IC50 [5]: >10
